Source: ChEMBL document CHEMBL4613291, “Structural Elucidation and Antimicrobial Characterization of Novel Diterpenoids from Fabiana densa var. ramulosa” (ACS Med Chem Lett, 2020)
Active and inactive are the calls of the source. No cut-off for these calls is given here.

Tests used:
[1] = test system: Escherichia coli; experiment: Antimicrobial activity against Escherichia coli ATCC 25922 assessed as reduction in bacterial growth at 16 to 64 uM incubated for 16 hrs by broth dilution method; type: functional, organism-based
In short: (§1)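 Bacterial growth was measured with the strain panel split into Gram-negative and Gram-positive groups. Growth is expressed as percentage of vehicle-treated control bacteria. Values are the mean of three independent experiments ± SEM. Each treated group was compared with control for significance (p < 0.05, 0.01, 0.0001). The highest concentration tested was 64 μM.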

[2] = test system: Pseudomonas aeruginosa; experiment: Antimicrobial activity against Pseudomonas aeruginosa ATCC 27853 assessed as reduction in bacterial growth at 16 to 64 uM incubated for 16 hrs by broth dilution method; type: functional, organism-based; in short: as §1
[3] = test system: Staphylococcus aureus; experiment: Antimicrobial activity against Staphylococcus aureus ATCC 25923 assessed as reduction in bacterial growth at 16 to 64 uM incubated for 16 hrs by broth dilution method; type: functional, organism-based; in short: as §1
[4] = test system: Staphylococcus epidermidis; experiment: Antimicrobial activity against Staphylococcus epidermidis ATCC 12228 assessed as reduction in bacterial growth at 16 to 64 uM incubated for 16 hrs by broth dilution method; type: functional, organism-based; in short: as §1
[5] = test system: Priestia megaterium; experiment: Antimicrobial activity against Bacillus megaterium Bm11 assessed as reduction in bacterial growth at 16 to 64 uM incubated for 16 hrs by broth dilution method; type: functional, organism-based; in short: as §1
[6] = test system: Bacillus thuringiensis; experiment: Antimicrobial activity against Bacillus thuringiensis B15 assessed as reduction in bacterial growth at 16 to 64 uM incubated for 16 hrs by broth dilution method; type: functional, organism-based; in short: as §1
[7] = test system: Staphylococcus epidermidis; experiment: Antimicrobial activity against Staphylococcus epidermidis ATCC 12228 assessed as reduction in bacterial growth at 64 uM incubated for 16 hrs by broth dilution method relative to control; type: functional; conditions: ATCC 12228, 16 h; in short: as §1
[8] = test system: Bacillus thuringiensis; experiment: Antimicrobial activity against Bacillus thuringiensis B15 assessed as reduction in bacterial growth at 64 uM incubated for 16 hrs by broth dilution method relative to control; type: functional; conditions: B15, 16 h; in short: as §1
[9] = test system: Staphylococcus aureus; experiment: Antimicrobial activity against Staphylococcus aureus ATCC 25923 assessed as reduction in bacterial growth at 64 uM incubated for 16 hrs by broth dilution method relative to control; type: functional; conditions: ATCC 25923, 16 h; in short: as §1
[10] = Cytotoxicity against human HaCaT cells assessed as reduction in cell viability at 64 uM incubated for 24 hrs by MTT assay relative to control; type: cell-based; conditions: read-out: INH
In short: (§2)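 Human immortalized keratinocytes (HaCaT) were exposed for 24 h across 16–64 μM. Metabolically active cells were read by MTT and calculated as a percentage of vehicle-treated cells. Values are the mean of three independent experiments ± SEM.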

[11] = test system: Priestia megaterium; experiment: Antimicrobial activity against Bacillus megaterium Bm11 assessed as reduction in bacterial growth at 16 to 64 uM incubated for 16 hrs by broth dilution method relative to control; type: functional; in short: as §1
[12] = test system: HaCaT; experiment: Cytotoxicity against human HaCaT cells assessed as reduction in cell viability at 16 to 64 uM incubated for 24 hrs by MTT assay; type: cell-based; in short: as §2

Row | SMILES | inhibition [1] | inhibition [2] | inhibition [3] | inhibition [4] | inhibition [5] | inhibition [6] | inhibition at 64 µM [7] | inhibition at 64 µM [8] | inhibition at 64 µM [9] | cytotoxicity at 24 h, 64 µM [10] | inhibition (INH) [11] | Activity [12]
1 | C[C@]12C=C[C@@]3(CC[C@@H]4[C@@](C)(COC(=O)CCC(=O)OC[C@@]5(C)CCC[C@]6(C)[C@@H]5CC[C@@]57C=C[C@@](C)(CC[C@H]56)C7)CCC[C@@]4(C)[C@@H]3CC1)C2 | inactive | inactive | inactive | inactive | inactive | inactive | – | – | – | – | – | –
2 | C[C@]12C=C[C@@]3(CC[C@@H]4[C@@](C)(COC(=O)C(=O)O)CCC[C@@]4(C)[C@@H]3CC1)C2 | – | – | – | – | – | – | 50% | 50% | 40% | 36% | – | –
3 | C[C@]12C=C[C@@]3(CC[C@@H]4[C@@](C)(COC(=O)CC(=O)O)CCC[C@@]4(C)[C@@H]3CC1)C2 | – | – | Active | Active | Active | Active | – | > 70% | – | 14% | >70% | –
4 | C[C@]12C=C[C@@]3(CC[C@@H]4[C@@](C)(CO)CCC[C@@]4(C)[C@@H]3CC1)C2 | inactive | inactive | inactive | inactive | inactive | inactive | – | – | – | – | – | Non-Toxic
5 | C[C@]12C=C[C@@]3(CC[C@@H]4[C@@](C)(COC(=O)CCC(=O)O)CCC[C@@]4(C)[C@@H]3CC1)C2 | – | – | – | – | – | – | 80% | 100% | 40% | 20% | 80% | –
6 | C[C@]12C=C[C@@]3(CC[C@@H]4[C@@](C)(COC(=O)CC(=O)OC[C@@]5(C)CCC[C@]6(C)[C@@H]5CC[C@@]57C=C[C@@](C)(CC[C@H]56)C7)CCC[C@@]4(C)[C@@H]3CC1)C2 | inactive | inactive | inactive | inactive | inactive | inactive | – | – | – | – | – | –
7 | C[C@]12C=C[C@@]3(CC[C@@H]4[C@@](C)(COC(=O)C(=O)OC[C@@]5(C)CCC[C@]6(C)[C@@H]5CC[C@@]57C=C[C@@](C)(CC[C@H]56)C7)CCC[C@@]4(C)[C@@H]3CC1)C2 | inactive | inactive | inactive | inactive | inactive | inactive | – | – | – | – | – | –
